# Assay results taken from ChEMBL document CHEMBL1129274, “Synthesis and growth inhibitory properties of glycosides of 1-O-hexadecyl-2-O-methyl-sn-glycerol, analogs of the antitumor ether lipid ET-18-OCH3 (edelfosine)” (1996).
# Key:
# Format in all cases: functional
# [1] = test system: MCF7; assay: Inhibitor activity against MCF-7/Adr (Human colon carcinoma)cell line with varying concentration of the drug for 72 hrs; details: MCF7, 72 h, in the assay text read “Human breast carcinoma” for “Human colon carcinoma”
# Summary of the method: (§1)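 Cells exposed 72 h to a range of drug concentrations; drug stocks prepared in ethanol. Growth read by in situ fixation and sulforhodamine B protein staining. GI50 is the concentration giving 50% growth inhibition. Each experiment's value comes from three wells on each of two separate plates (six wells); reported as mean ± SD over n experiments.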
# [2] = test system: L1210; assay: Inhibitor activity against L1210 (murine leukemia )cell line with varying concentration of the drug for 72 hrs; details: Mus musculus, L1210, 72 h
# Summary of the method: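 Murine L1210 leukemia cells grown in RPMI 1640 with 10% FBS. Exposed 72 h to a range of drug concentrations; drug stocks in ethanol. Growth read by in situ fixation and sulforhodamine B staining. GI50 is the concentration giving 50% growth inhibition. Each value comes from six wells over two plates; reported as mean ± SD.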
# [3] = test system: A549; assay: Inhibitor activity against A549 (Human lung carcinoma)cell line with varying concentration of the drug for 72 hrs; details: A549, 72 h; summary of the method: as §1
# [4] = test system: L1210; assay: Inhibitor activity against L1210/vmdr (transfected with a plasmid containing mdr1) cell line with varying concentration of the drug for 72 hrs; details: Mus musculus, L1210, 72 h
# Summary of the method: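 L1210 leukemia transfected with human mdr1 (pHaMDR1/A), grown in RPMI 1640 with 10% FBS plus 0.06 µg/mL colchicine; colchicine removed one week before assay. Exposed 72 h to a range of drug concentrations (ethanol stocks). Sulforhodamine B staining after in situ fixation. GI50 is the concentration giving 50% growth inhibition, from six wells over two plates.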
# [5] = test system: MCF7; assay: Inhibitor activity against MCF-7(Human breast carcinoma)cell line with varying concentration of the drug for 72 hrs; details: MCF7, 72 h; summary of the method: as §1
# [6] = test system: HT-29; assay: Inhibitor activity against HT-29 (Human colon carcinoma)cell line with varying concentration of the drug for 72 hrs; details: HT-29, 72 h; summary of the method: as §1
# [7] = test system: Lewis lung carcinoma cell line; assay: Inhibitor activity against Lewis lung (murine lung carcinoma)cell line with varying concentration of the drug for 72 hrs; details: Mus musculus; summary of the method: as §1
# [8] = test system: P388; assay: Inhibitor activity against P388/Adr (murine leukemia )cell line with varying concentration of the drug for 72 hrs; details: Mus musculus, P388, 72 h; summary of the method: as §1
# [9] = test system: P388; assay: Inhibitor activity against P388 (murine leukemia )cell line with varying concentration of the drug for 72 hrs; details: Mus musculus, P388, 72 h; summary of the method: as §1
GI50 [1] [µM],GI50 [2] [µM],GI50 [3] [µM],GI50 [4] [µM],GI50 [5] [µM],GI50 [6] [µM],GI50 [7] [µM],GI50 [8] [µM],GI50 [9] [µM],SMILES
24.4,18.8,19.7,26.9,24.4,29.6,–,–,–,CCCCCCCCCCCCCCCCOC[C@H](CO[C@@H]1C[C@@H](O)[C@H](O)[C@H](CO)O1)OC
18.6,15.5,15.6,16.5,18.2,20,–,–,–,CCCCCCCCCCCCCCCCOC[C@H](CO[C@H]1O[C@@H](CO)[C@@H](O)[C@H](O)[C@H]1OC)OC
21.8,–,18.3,–,23.1,–,26,29.3,18.1,CCCCCCCCCCCCCCCCOC[C@H](CO[C@@H]1O[C@@H](CO)[C@@H](O)[C@H](O)[C@@H]1OC)OC
30.4,3.32,5.05,11,9.66,2.2,30.2,6.39,4.33,CCCCCCCCCCCCCCCCCCOC[C@H](COP(=O)([O-])OCC[N+](C)(C)C)OC [(R)-EDELFOSINE]
12.8,7.02,9.9,7.09,6.93,7.59,11.1,10.2,12.7,CCCCCCCCCCCCCCCCOC[C@H](CO[C@H]1C[C@@H](O)[C@H](O)[C@H](CO)O1)OC
23.3,16.2,18.1,18.9,21.7,23.2,–,–,–,CCCCCCCCCCCCCCCCOC[C@H](CO[C@@H]1O[C@@H](CO)[C@@H](O)[C@H](O)[C@@H]1O)OC
